Source: PubChem BioAssay (Sanford-Burnham Center for Chemical Genomics)
Sampled rows, rich in hits. Any-hit rate of the full collection: about 3%.
SENP6 inh: inhibitors of human SENP6 protease. Q9GZR1. Recombinant SENP6 catalytic domain, aminoluciferin luminescence. inhibition, % at 10 µM. 1.8% of 330,000 active;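 active means inhibition above about 50% at the single tested dose, limit read from the data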
SENP8 block-1: SENP8 protease inhibition | AID 2540 | inhibition, % at 10 µM | purified SENP8, Z-RLRGG-aminoluciferin cleavage, luminescence | Q96LD8 | 1.2% of 330,000 active; in the data active means inhibition above about 50%
Target sequence (Q96LD8 whole entry, looked up): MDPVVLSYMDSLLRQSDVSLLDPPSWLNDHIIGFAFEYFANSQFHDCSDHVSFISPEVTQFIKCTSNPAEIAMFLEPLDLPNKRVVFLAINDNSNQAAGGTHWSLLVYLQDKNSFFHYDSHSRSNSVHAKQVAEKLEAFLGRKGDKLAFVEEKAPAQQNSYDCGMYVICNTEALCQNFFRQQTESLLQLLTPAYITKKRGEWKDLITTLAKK
SENP7 inh: blocks the human protease SENP7; Q9BQF6; recombinant SENP7, Z-RLRGG-aminoluciferin luminescence, 40 min; inhibition, % at 5 µM; 1.5% of 330,000 active;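 active means inhibition above about 50% at the single test dose, limit read from the data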
Apaf1 inhib: inhibitors of human Apaf-1 apoptosome; 0.71% of 330,000 active; inhibition, % at 20 µM; AID 489030; O14727; reconstituted apoptosome caspase-3 activity, DEVD-Rh110 fluorescence; active means inhibition of at least 40% at 20 µM
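Material: biochemical Apaf-1 apoptosome reconstitution. Medium: Hepes buffer, pH 7.5. Also added: cytochrome c activation, bis-DEVD rhodamine 110 substrate. Timing: 30 min compound preincubation, 50 min activation, room temperature. Measured by: rhodamine 110 fluorescence at Ex 480/Em 540 nm.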
UBC13 polyUb: blocks human UBC13 polyubiquitin chain formation | 0.47% of 330,000 active | TR-FRET | inhibition, % at 20 µM | AID 485273 | P61088; in the data active means inhibition above about 45%, passing the limit was not always enough
Target sequence (P61088 whole entry, looked up): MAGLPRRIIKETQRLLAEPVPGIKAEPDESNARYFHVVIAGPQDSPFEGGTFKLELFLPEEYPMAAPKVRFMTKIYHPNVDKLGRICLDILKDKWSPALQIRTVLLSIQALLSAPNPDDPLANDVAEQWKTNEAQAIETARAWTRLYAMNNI
SENP8 block-2: inhibitors of human SENP8 protease; Q96LD8; recombinant SENP8, Nedd8 substrate fluorescence; inhibition, % at 20 µM; 0.64% of 360,000 active; in the data active means inhibition mostly above about 40%, no sharp cut-off; inactive means mostly below about 27%
Hits are given with their value; . = inactive; ? = inconclusive; / = no result given.

SMILES	SENP6 inh	SENP8 block-1	SENP7 inh	Apaf1 inhib	UBC13 polyUb	SENP8 block-2
COc1ccc(C(c2nnnn2CCc2ccccc2)N2CCN(C3CCCC3)CC2)cc1 (stereo not given)	.	.	.	.	.	.
CCOC(=O)c1ccc(N/C=C\C(=O)c2cccc(OC)c2)cc1	.	66	86	.	.	.
O=C(/C=C/c1ccc(F)cc1)c1ccc(N2CCOCC2)cc1	80	.	78	.	.	.
CCCCCCCCC(=O)c1c(OC)oc(C=O)cc1=O	/	/	/	/	/	.
COc1ccc(C(CNC(=O)c2cccc(N(C)C)c2)N2CCCC2)cc1 (stereo not given)	.	.	.	.	.	.
CCc1ccccc1NC(=O)Nc1ccc2c(c1)OCO2	.	.	82.4	.	.	.
O=c1c2oc3ccccc3c2[nH]c(=S)n1-c1ccccc1	.	.	.	.	?	.
Cc1cccc(C)c1NC(=O)C1(C)CSCC(=O)N1CCc1ccccc1F (stereo not given)	/	/	/	/	/	.
CSc1ccccc1NC(=O)c1cc(S(=O)(=O)N(C)C)ccc1N1CCCC1	.	.	.	52	.	.
CCN1/C(=C/C=C/C=C/c2sc3ccccc3[n+]2CC)Sc2ccccc21	.	.	.	80	?	/
O=[N+]([O-])c1ccc(CCNc2cccc3ccccc23)c([N+](=O)[O-])c1	54.8	.	.	.	.	.
Cc1csc(-c2nc3ccccc3n2C(C(=O)NC(C)(C)C)c2cc3ccccc3o2)c1 (stereo not given)	/	/	/	/	/	.
CCC(C)(C)C1CCc2[nH]nc(C(=O)N/N=C(\C)c3ccco3)c2C1 (stereo not given)	58	.	.	.	.	.
Cc1ccc(S(=O)ONc2cccc(NOS(=O)c3ccc(C)cc3)c2)cc1 (stereo not given)	/	/	/	/	/	.
O=C(NC1CCCC1)C(C1CC1)n1c(-c2ccccn2)nc2ccccc21 (stereo not given)	/	/	/	/	/	.
COc1cccc(/C=N/NC(=O)C(=O)N/N=C/c2cccc(OC)c2OC)c1OC	.	.	.	.	.	.
N#C/C(=C\c1cc([N+](=O)[O-])c(N2CCCCC2)cc1N1CCCCC1)c1nn(-c2ccccc2)c(N)c1C#N	.	.	.	.	.	50
C=CCN=c1scc(-c2ccco2)n1/N=C/c1ccc(O)c(O)c1O	.	.	.	.	.	51
CC(c1nc2ccccc2n1Cc1ccccc1)n1c(-c2cnccn2)nc2ccccc21 (stereo not given)	/	/	/	/	/	.
NS(=O)(=O)c1ccc(N/C=C\C(=O)c2ccc(F)cc2)cc1	.	64	70	.	.	.
Cc1cccc(C)c1NC(=O)C(c1ccnc2ccccc12)N1CCN(CCN(C)C)CC1 (stereo not given)	/	/	/	/	/	.
COc1cccc(N=Nc2ccc3cccnc3c2O)c1	90	84	79	.	.	.
O=C(CC1Nc2ccccc2NC1=O)c1ccccc1 (stereo not given)	72	59	.	.	.	/
COc1cc2c(cc1OC)C(CNC(=O)C=Cc1ccccc1)C2 (stereo not given)	/	/	/	/	/	.
CCOC(=O)CC1C(=O)NCCN1c1nc2ccc(C)cn2c(=O)c1/C=C1\SC(=S)N(CC(C)C)C1=O (stereo not given)	.	.	.	.	.	47.9
SMILES	SENP6 inh	SENP8 block-1	SENP7 inh	Apaf1 inhib	UBC13 polyUb	SENP8 block-2
c1ccc(-c2sc3ccccc3c2-c2ccc(OCCN3CCCC3)cc2)cc1	.	.	.	78.0	81.6	.
COc1cccc(CNC(=O)[C@@H]2CCCN2C(=O)[C@H]2CCCCN2C(=O)c2ccc(Cl)cc2)c1	/	/	/	/	/	.
Cn1nc(C(C)(C)C)cc1C(=O)N1CCCCC1c1cc(C(=O)NCc2ccc(F)cc2)no1 (stereo not given)	/	/	/	/	/	.
Cc1cccc(-c2cc3nc(C)cc(C)n3n2)c1	.	53.5	78.1	.	.	.
Oc1c(C=Nc2ccc(Cl)cn2)sc2ccccc12	66	.	57	.	.	.
Cc1ccc(S(=O)(=O)Cc2ccc(C(=O)OCc3ccccc3)cc2)cc1	.	.	.	.	.	.
OC[C@@H]1CN(Cc2ccc(-c3ccccc3)cc2)C[C@H](n2cnc3c(NCc4ccncc4)ncnc32)O1	/	/	/	/	/	.
Cc1cc(=O)n(CCCc2ccccc2)[nH]1	.	.	.	.	.	.
COC(=O)CCC(=O)OC1(C)C(=O)C=C2C=C(C3CC3)N(Cc3ccccc3)C=C2C1=O (stereo not given)	.	.	.	42.2	.	.
Brc1cc2c(cc1C1Nc3ccccc3C3C=CCC31)OCO2 (stereo not given)	.	.	.	.	.	40
COCC(=O)OC1CCn2c1nc1c2C(=O)C(C)=C(NC(C)=O)C1=O (stereo not given)	/	/	/	/	/	96
COc1cc(C(c2c(C)[nH][nH]c2=O)c2c(C)[nH][nH]c2=O)ccc1OC(=O)c1cccc([N+](=O)[O-])c1	.	.	.	.	.	42
O=C(CCc1ccc(S(=O)(=O)N2CCOCC2)cc1)N/N=C/c1ccc(O)c(O)c1O	.	.	.	.	.	39
O=C(NC(=S)NNC(=O)c1cc2ccccc2cc1O)c1ccco1	.	61	.	.	.	.
O=C(c1cccs1)N1CCCc2ccccc21	.	.	.	.	.	.
O=C(NCc1ccc(F)cc1)c1cc(C2CCCCN2S(=O)(=O)c2cccs2)on1 (stereo not given)	/	/	/	/	/	.
CCN1CCN(c2ccc(NC(=O)CCc3c(C)nc4c(-c5ccccc5)c(C)nn4c3C)cc2)CC1	.	.	.	48	.	.
COC(=O)C1=CN(c2ccc(F)cc2)C(N)=C(C#N)C1c1ccc(-c2ccccc2)cc1 (stereo not given)	/	/	/	/	/	.
O=C(NCc1cccnc1)c1cc(C2CCCN(S(=O)(=O)c3cccc4cccnc34)C2)on1 (stereo not given)	/	/	/	/	/	.
O=C(Nc1cccc(Br)c1)c1ccc(OC2CSC2)cc1	92	90	96	.	.	/
CCN(Cc1ccccc1)c1ccc(/C=C(\C#N)c2ccccn2)cc1	.	.	.	.	.	.
O=C(c1ccc(F)cc1)c1ccc(N2CCCCC2)cc1	.	.	.	.	.	.
CC1(C(=O)Nc2cccc(OC(F)(F)F)c2)Cc2c(-c3cccc(C(N)=O)c3)ccnc2O1 (stereo not given)	/	/	/	/	/	.
O=C(c1cc(O)c(O)c([N+](=O)[O-])c1)c1ccccc1F	.	.	.	.	.	39
O=C1/C(=C\c2ccc(Br)o2)Cc2ccccc21	73	.	.	.	.	.
COc1ccccc1CNc1ncccc1[N+](=O)[O-]	.	.	.	.	.	.
S=C1SC2(CCCCCC2)NC2=C1CCCCC2	/	/	/	/	/	.
O=C(NCCc1ccccc1)C1CCCN(c2ncnc3c2nc2n3CCCCC2)C1 (stereo not given)	.	.	.	.	.	.
Cc1cc(NC2=CC(=O)C(=O)c3ccccc32)no1	/	/	/	/	/	.
CCN(C(=S)Nc1cc(S(=O)(=O)N2CCOCC2)ccc1Cl)c1cccc2ccccc12	77	58	.	.	.	.
